This is an account of results in ChEMBL document CHEMBL1765082, “Aminothiazolomorphinans with mixed κ and μ opioid activity” (J Med Chem, 2011).

A word on the Ki: it is a measure of affinity in units of concentration, obtained from inhibition or displacement. Low readings indicate tighter binding, high ones weaker binding. What is called EC50 is the concentration that produces a half-maximal response. As a reminder, the Emax is the maximal effect, on the per cent scale that the assay sets. For orientation: inhibition means the change of the read-out against control, counted positive when it falls.

Activity calls are given as the source filed them. No cut-off for these calls is given here.

Chain of Delta-type opioid receptor (P41143 whole entry): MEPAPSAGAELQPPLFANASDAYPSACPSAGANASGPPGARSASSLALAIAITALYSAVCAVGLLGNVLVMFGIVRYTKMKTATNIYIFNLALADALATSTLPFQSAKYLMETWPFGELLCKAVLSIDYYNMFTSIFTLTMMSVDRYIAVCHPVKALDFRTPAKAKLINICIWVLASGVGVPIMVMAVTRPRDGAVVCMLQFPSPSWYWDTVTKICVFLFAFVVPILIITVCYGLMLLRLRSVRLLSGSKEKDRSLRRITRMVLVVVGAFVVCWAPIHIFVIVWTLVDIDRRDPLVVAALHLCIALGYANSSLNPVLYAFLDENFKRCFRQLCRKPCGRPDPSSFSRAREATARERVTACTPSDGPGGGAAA

The target of one test is T1, Kappa-type opioid receptor (Homo sapiens, UniProt P41145). Description: Displacement of [3H]U69593 from human kappa opioid receptor expressed in CHO cells after 60 mins by scintillation counting. The test is classed as cell-based.
T1 sequence (P41145 whole entry): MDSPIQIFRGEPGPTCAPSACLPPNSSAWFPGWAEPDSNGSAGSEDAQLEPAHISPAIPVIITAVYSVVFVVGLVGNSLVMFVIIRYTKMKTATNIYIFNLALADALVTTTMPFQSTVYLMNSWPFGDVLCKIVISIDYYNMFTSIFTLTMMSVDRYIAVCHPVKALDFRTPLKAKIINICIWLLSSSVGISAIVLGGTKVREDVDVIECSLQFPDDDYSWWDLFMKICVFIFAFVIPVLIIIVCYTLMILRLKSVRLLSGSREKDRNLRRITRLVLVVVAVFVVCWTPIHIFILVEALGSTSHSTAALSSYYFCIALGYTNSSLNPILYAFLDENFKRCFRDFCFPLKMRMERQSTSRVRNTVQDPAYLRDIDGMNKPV
In the case of `c1ccc(CNc2nc3cc4c(cc3s2)C[C@@H]2[C@@H]3CCCC[C@]43CCN2CC2CC2)cc1`, the Ki amounted to 2.1 nM.
For `CCNC(=S)Nc1nc2cc3c(cc2s1)C[C@@H]1[C@@H]2CCCC[C@]32CCN1CC1CC1`, affinity was put at a Ki of 18 nM.
`CC(=O)Nc1nc2cc3c(cc2s1)C[C@@H]1[C@@H]2CCCC[C@]32CCN1CC1CC1`: the Ki stood at 13 nM.
In turn, `Nc1nc2cc3c(cc2s1)C[C@@H]1[C@@H]2CCCC[C@]32CCN1CCCF` returned a Ki of 0.3 nM.
Compound `CCN(C(C)=O)c1nc2cc3c(cc2s1)C[C@@H]1[C@@H]2CCCC[C@]32CCN1CC1CC1` showed a Ki of 13 nM.
In the case of `CN(C)c1nc2cc3c(cc2s1)C[C@@H]1[C@@H]2CCCC[C@]32CCN1CC1CC1`, the affinity corresponds to a Ki of 0.45 nM.
With `CCNc1nc2cc3c(cc2s1)C[C@@H]1[C@@H]2CCCC[C@]32CCN1CC1CCC1`, affinity was put at a Ki of 3.7 nM.

A further test addresses T1, Kappa-type opioid receptor. Description: Antagonist activity at human kappa opioid receptor expressed in CHO cells assessed as […] in U50488-induced [35S]GTPgammaS binding by scintillation counting. The test is classed as functional, cell-based. (GTPγS is a poorly hydrolysed GTP analogue; its binding reports G protein activation.)
Turning to `Nc1nc2cc3c(cc2s1)C[C@@H]1[C@@H]2CCCC[C@]32CCN1CCCF`, the outcome was inactive.
On the same count and under the same terms, next, `CN(C)c1nc2cc3c(cc2s1)C[C@@H]1[C@@H]2CCCC[C@]32CCN1CC1CC1`: “inactive”.

The next test deals with T2, Mu-type opioid receptor (Homo sapiens, UniProt P35372). Description: Agonist activity at human mu opioid receptor expressed in CHO cells assessed as [35S]GTPgammaS binding by scintillation counting. The test is classed as functional, cell-based.
T2 sequence (P35372 whole entry): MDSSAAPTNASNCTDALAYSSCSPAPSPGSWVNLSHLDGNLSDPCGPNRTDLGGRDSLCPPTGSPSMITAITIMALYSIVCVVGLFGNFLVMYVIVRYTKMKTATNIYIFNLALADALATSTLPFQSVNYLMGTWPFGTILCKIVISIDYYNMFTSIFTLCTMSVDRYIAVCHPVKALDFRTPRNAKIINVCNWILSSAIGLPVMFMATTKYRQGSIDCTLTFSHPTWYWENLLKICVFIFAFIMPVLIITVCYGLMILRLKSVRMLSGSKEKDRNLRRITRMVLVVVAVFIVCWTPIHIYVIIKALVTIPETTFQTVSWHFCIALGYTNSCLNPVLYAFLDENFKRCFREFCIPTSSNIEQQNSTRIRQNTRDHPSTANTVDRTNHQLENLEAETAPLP
In the case of `Nc1nc2cc3c(cc2s1)C[C@@H]1[C@@H]2CCCC[C@]32CCN1CCCF`, the EC50 came out at 130 nM.
The same measure, in the same setting: next, `CN(C)c1nc2cc3c(cc2s1)C[C@@H]1[C@@H]2CCCC[C@]32CCN1CC1CC1`: 140 nM.

The target of the next test is T2, Mu-type opioid receptor. Description: Displacement of [3H]DAMGO from human mu opioid receptor expressed in CHO cells after 60 mins by scintillation counting. It is filed as cell-based.
The compound `c1ccc(CNc2nc3cc4c(cc3s2)C[C@@H]2[C@@H]3CCCC[C@]43CCN2CC2CC2)cc1` returned an inhibition constant (Ki) of 10 nM.
The compound `CCNC(=S)Nc1nc2cc3c(cc2s1)C[C@@H]1[C@@H]2CCCC[C@]32CCN1CC1CC1` came in with a Ki of 130 nM.
Turning to `CC(=O)Nc1nc2cc3c(cc2s1)C[C@@H]1[C@@H]2CCCC[C@]32CCN1CC1CC1`, the inhibition constant (Ki) was found to be 57 nM.
`Nc1nc2cc3c(cc2s1)C[C@@H]1[C@@H]2CCCC[C@]32CCN1CCCF` showed a Ki of 2.7 nM.
Regarding `CCN(C(C)=O)c1nc2cc3c(cc2s1)C[C@@H]1[C@@H]2CCCC[C@]32CCN1CC1CC1`, the Ki turned out to be 86 nM.
Turning to `CN(C)c1nc2cc3c(cc2s1)C[C@@H]1[C@@H]2CCCC[C@]32CCN1CC1CC1`, the Ki came to 10 nM.
Compound `CCNc1nc2cc3c(cc2s1)C[C@@H]1[C@@H]2CCCC[C@]32CCN1CC1CCC1` yielded a Ki of 1.1 nM.

The target in the next test is T2, Mu-type opioid receptor. Briefly: Agonist activity at human mu opioid receptor expressed in CHO cells assessed as [35S]GTPgammaS binding by scintillation counting relative to control. The test is classed as functional, cell-based. An outline of the steps: (§1)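 Membranes from CHO cells stably expressing human κ (15 μg protein/tube) or μ (7.5 μg protein/tube) opioid receptor, grown in DMEM with 10% FBS at 37 °C, 5% CO2. Twelve agonist concentrations were incubated 60 min at 30 °C in 50 mM Tris-HCl, 3 mM MgCl2, 100 mM NaCl, 0.2 mM EGTA, pH 7.4, with 3 μM GDP and [35S]GTPγS. Filtration, then scintillation counting. Stimulation expressed as percent over basal; ≥3 experiments in triplicate.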
Turning to `Nc1nc2cc3c(cc2s1)C[C@@H]1[C@@H]2CCCC[C@]32CCN1CCCF`, the Emax is 65%.
Regarding `CN(C)c1nc2cc3c(cc2s1)C[C@@H]1[C@@H]2CCCC[C@]32CCN1CC1CC1`, the Emax was 57%.

The target of a further test is T1, Kappa-type opioid receptor. Briefly: Agonist activity at human kappa opioid receptor expressed in CHO cells assessed as [35S]GTPgammaS binding by scintillation counting. It is filed as functional, cell-based.
Turning to `Nc1nc2cc3c(cc2s1)C[C@@H]1[C@@H]2CCCC[C@]32CCN1CCCF`, the EC50 came out at 32 nM.
In the case of `CN(C)c1nc2cc3c(cc2s1)C[C@@H]1[C@@H]2CCCC[C@]32CCN1CC1CC1`, the EC50 amounted to 46 nM.

Another test deals with T1, Kappa-type opioid receptor. Description: Agonist activity at human kappa opioid receptor expressed in CHO cells assessed as [35S]GTPgammaS binding by scintillation counting relative to control. It is filed as functional, cell-based. An outline of the steps:
as §1
For `Nc1nc2cc3c(cc2s1)C[C@@H]1[C@@H]2CCCC[C@]32CCN1CCCF`, the maximal effect (Emax) came out at 100%.
In the case of `CN(C)c1nc2cc3c(cc2s1)C[C@@H]1[C@@H]2CCCC[C@]32CCN1CC1CC1`, the Emax stood at 110%.

The next test has as its target Delta-type opioid receptor (Homo sapiens, UniProt P41143). Briefly: Displacement of [3H]Naltrindole from human delta opioid receptor expressed in CHO cells after 3 hrs by scintillation counting. The test is classed as cell-based. In outline: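 Membranes from CHO cells expressing human κ, μ or δ opioid receptor were incubated with 12 compound concentrations and a receptor-selective radioligand at 25 °C in 50 mM Tris-HCl, pH 7.5. […] Nonspecific binding was defined with 10 μM naloxone. Ki reported as mean ± SEM, three experiments in triplicate.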
Background: In a radioligand displacement assay an active substance lowers the binding of a labelled ligand.
The compound `c1ccc(CNc2nc3cc4c(cc3s2)C[C@@H]2[C@@H]3CCCC[C@]43CCN2CC2CC2)cc1` had a Ki of 41 nM.
The same measure, in the same setting: the figure for `CCNC(=S)Nc1nc2cc3c(cc2s1)C[C@@H]1[C@@H]2CCCC[C@]32CCN1CC1CC1` is 150 nM; for `CC(=O)Nc1nc2cc3c(cc2s1)C[C@@H]1[C@@H]2CCCC[C@]32CCN1CC1CC1` it is 750 nM; for `Nc1nc2cc3c(cc2s1)C[C@@H]1[C@@H]2CCCC[C@]32CCN1CCCF` it is 54 nM.
On to `CCN(C(C)=O)c1nc2cc3c(cc2s1)C[C@@H]1[C@@H]2CCCC[C@]32CCN1CC1CC1`, for which affinity was put at a Ki of 740 nM.
The compound `CN(C)c1nc2cc3c(cc2s1)C[C@@H]1[C@@H]2CCCC[C@]32CCN1CC1CC1` displayed a Ki of 65 nM.
Still for that read-out and setting: next, `CCNc1nc2cc3c(cc2s1)C[C@@H]1[C@@H]2CCCC[C@]32CCN1CC1CCC1`: 91 nM.

The species entered for the next test is Homo sapiens. Briefly: Selectivity ratio of Ki for human mu opioid receptor to Ki for human kappa opioid receptor.
On to `c1ccc(CNc2nc3cc4c(cc3s2)C[C@@H]2[C@@H]3CCCC[C@]43CCN2CC2CC2)cc1`, for which the Ratio Ki was determined as 5.
Same read-out and setting: next, `CCNC(=S)Nc1nc2cc3c(cc2s1)C[C@@H]1[C@@H]2CCCC[C@]32CCN1CC1CC1`: 7; `CC(=O)Nc1nc2cc3c(cc2s1)C[C@@H]1[C@@H]2CCCC[C@]32CCN1CC1CC1`: 4.
Take `Nc1nc2cc3c(cc2s1)C[C@@H]1[C@@H]2CCCC[C@]32CCN1CCCF`: the Ratio Ki came out at 9.
For the compound `CCN(C(C)=O)c1nc2cc3c(cc2s1)C[C@@H]1[C@@H]2CCCC[C@]32CCN1CC1CC1`, the Ratio Ki came to 4.
On to `CN(C)c1nc2cc3c(cc2s1)C[C@@H]1[C@@H]2CCCC[C@]32CCN1CC1CC1`, for which the Ratio Ki stood at 22.
Still for that read-out and setting: next, `CCNc1nc2cc3c(cc2s1)C[C@@H]1[C@@H]2CCCC[C@]32CCN1CC1CCC1`: 0.3.

The next test has as its target T2, Mu-type opioid receptor. Description: Antagonist activity at human mu opioid receptor expressed in CHO cells assessed as inhibition of DAMGO-induced [35S]GTPgammaS binding at 10 uM by scintillation counting. It is filed as functional, cell-based.
Take `Nc1nc2cc3c(cc2s1)C[C@@H]1[C@@H]2CCCC[C@]32CCN1CCCF`: the inhibition was determined as 40%.
Still for that read-out and setting: the figure for `CN(C)c1nc2cc3c(cc2s1)C[C@@H]1[C@@H]2CCCC[C@]32CCN1CC1CC1` is 40%.

The species entered for a further test is Homo sapiens. Briefly: Selectivity ratio of Ki for human delta opioid receptor to Ki for human kappa opioid receptor.
Take `c1ccc(CNc2nc3cc4c(cc3s2)C[C@@H]2[C@@H]3CCCC[C@]43CCN2CC2CC2)cc1`: the Ratio Ki came to 20.
For `CCNC(=S)Nc1nc2cc3c(cc2s1)C[C@@H]1[C@@H]2CCCC[C@]32CCN1CC1CC1`, the Ratio Ki turned out to be 8.
For the compound `CC(=O)Nc1nc2cc3c(cc2s1)C[C@@H]1[C@@H]2CCCC[C@]32CCN1CC1CC1`, the Ratio Ki was found to be 58.
For the compound `Nc1nc2cc3c(cc2s1)C[C@@H]1[C@@H]2CCCC[C@]32CCN1CCCF`, the Ratio Ki amounted to 180.
As for `CCN(C(C)=O)c1nc2cc3c(cc2s1)C[C@@H]1[C@@H]2CCCC[C@]32CCN1CC1CC1`, the Ratio Ki was 57.
With `CN(C)c1nc2cc3c(cc2s1)C[C@@H]1[C@@H]2CCCC[C@]32CCN1CC1CC1`, the Ratio Ki turned out to be 140.
Still for that read-out and setting: the figure for `CCNc1nc2cc3c(cc2s1)C[C@@H]1[C@@H]2CCCC[C@]32CCN1CC1CCC1` is 25.
